In the library only some 2.2% were active in any assay of this set; here they are far more common.
MCL1 BIM primary: inhibitors of MCL1 binding to BIM-BH3, primary screen, biochemical, fluorescence polarization | GST-MCL1 / FITC-Bim-BH3 fluorescence polarization | inhibition, % at 10.9 µM | 0.68% of 320,000 active;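 active = inhibition above the mean inhibition of all tested compounds plus 3 SD, set per campaign, cut at about 40% in these data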;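 also: higher means more loss of mP so more displacement of Bim peptide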
Mcl1 Bid PPI: Mcl-1/Bid binding inhibitors, primary screen, biochemical, TR-FRET, 1536-well | 0.97% of 220,000 active | AID 1021, 2008 | TR-FRET Mcl-1/Bid-Dy647 peptide binding | Induced myeloid leukemia cell differentiation protein Mcl-1 (Homo sapiens), Q07820 | inhibition, % at 21.7 µM;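 active = compounds that cut the binding signal by more than half at the single screening dose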;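 also: His-tagged Mcl-1 with europium anti-His antibody binding Bid BH3 peptide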
RBBP9 inhibitor: human RBBP9 inhibitors, primary screen, biochemical, fluorescence polarization, FP-Rh probe, HTS; recombinant RBBP9; inhibition, % at 7.94 µM; 0.2% of 220,000 active;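 active = inhibition above the campaign mean of all tested compounds plus 3 SD, cut at about 14% in these data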
Target sequence (O75884 whole entry, looked up): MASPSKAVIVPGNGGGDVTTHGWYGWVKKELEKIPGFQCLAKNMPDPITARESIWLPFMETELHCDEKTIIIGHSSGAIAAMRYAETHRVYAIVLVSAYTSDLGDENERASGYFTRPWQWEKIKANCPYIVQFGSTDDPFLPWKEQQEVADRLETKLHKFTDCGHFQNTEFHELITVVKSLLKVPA
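system = RBBP9 protein | input = RBBP9 at 2.5 µM in dispensed solution, before mixing | measured by = fluorescence polarization (mP), excitation 525 nm, emission 598 nm | incubation = enzyme-compound preincubation 30 min, then probe labeling 45 min, 25 °C | buffer or medium = Tris-NaCl-Pluronic buffer, pH 8.0 | compound = single dose 7.94 µM | also added = FP-Rh probe, 375 nM dispensing solution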
Mcl1-Noxa inh: Mcl-1/Noxa binding inhibitors, primary screen, biochemical, TR-FRET, 1536-well | TR-FRET Mcl-1/Noxa peptide binding, 2 h | inhibition, % at 21.7 µM | 1.5% of 220,000 active;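 active = compounds that cut the protein-peptide binding signal by more than 50% relative to plate controls in a single-dose test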;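 also: His-tagged Mcl-1 with rhodamine Noxa BH3 peptide and terbium anti-His antibody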
Mcl-1 Bim block: inhibitors of Bim peptide binding to Mcl-1, primary screen, biochemical, bead-based flow cytometry, multiplex; Bim peptide-Mcl-1 binding; inhibition, % at 10 µM; 0.1% of 190,000 active; AID 1009, 2008; in the data active = inhibition above about 40%
EBV gp42 inh: Epstein-Barr virus gp42 inhibitors, primary screen, biochemical, uHTS, fluorescence polarization. Glycoprotein 42 (Epstein-Barr virus (strain AG876)), Q1HVG2. Fluorescence polarization binding assay, mP read-out. inhibition, % (tested at 21.74 µM). 0.42% of 220,000 active; in the data active = inhibition above about 50%
Target sequence (Q1HVG2 whole entry, looked up): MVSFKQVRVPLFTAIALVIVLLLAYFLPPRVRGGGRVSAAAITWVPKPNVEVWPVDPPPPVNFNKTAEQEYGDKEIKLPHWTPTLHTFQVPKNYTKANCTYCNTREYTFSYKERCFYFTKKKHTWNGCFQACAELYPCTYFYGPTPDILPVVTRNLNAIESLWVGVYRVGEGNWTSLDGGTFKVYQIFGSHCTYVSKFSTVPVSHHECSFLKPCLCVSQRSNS
A number is an active result.

`O=C(COc1ccc2ccccc2c1)NNC(=O)c1ccc([N+](=O)[O-])cc1` gave MCL1 BIM primary inactive, Mcl1 Bid PPI inactive, RBBP9 inhibitor inactive, Mcl1-Noxa inh 82, Mcl-1 Bim block inactive and EBV gp42 inh inactive.
Screening Cc1ccc(C)n1-c1sccc1C(=O)O returned Mcl1 Bid PPI 93, RBBP9 inhibitor inactive, Mcl1-Noxa inh 95, Mcl-1 Bim block inactive and EBV gp42 inh inactive.
COc1ccc(NC(=O)c2ccccc2NS(C)(=O)=O)cc1OC was read as MCL1 BIM primary inactive, Mcl1 Bid PPI 50.9, RBBP9 inhibitor inactive, Mcl1-Noxa inh inactive, Mcl-1 Bim block inactive and EBV gp42 inh inactive.
For COc1ccc(C(=O)c2sc3nc(C)cc(-c4cccs4)c3c2N)cc1OC the results were MCL1 BIM primary inactive, Mcl1 Bid PPI inactive, RBBP9 inhibitor inactive, Mcl1-Noxa inh inactive, Mcl-1 Bim block inactive and EBV gp42 inh 61.
Cc1cccc2nc3ccccc3nc12 was read as MCL1 BIM primary inactive, Mcl1 Bid PPI inactive, RBBP9 inhibitor inactive, Mcl1-Noxa inh inactive, Mcl-1 Bim block inactive and EBV gp42 inh inactive.
Screening O=C(CN1C(=O)NC2(CCc3ccccc3C2)C1=O)Nc1ccc(F)cc1 (configuration not stated) returned MCL1 BIM primary inactive, Mcl1 Bid PPI 87.8, RBBP9 inhibitor inactive, Mcl1-Noxa inh inactive, Mcl-1 Bim block inactive and EBV gp42 inh inactive.
O=C1Nc2ccccc2S/C1=C\C(=O)N1CCCC1 was read as MCL1 BIM primary inactive, Mcl1 Bid PPI inactive, RBBP9 inhibitor inactive, Mcl1-Noxa inh inactive, Mcl-1 Bim block inactive and EBV gp42 inh inactive.
`COc1ccc(/C=N/Nc2nc(-c3ccc(C)cc3)c(NC(C)=O)s2)cc1OC` gave MCL1 BIM primary inactive, Mcl1 Bid PPI inactive, RBBP9 inhibitor inactive, Mcl1-Noxa inh 57 and EBV gp42 inh inactive.
`COc1ccc(CNc2nc3ccccc3n2C)c(OC)c1` gave MCL1 BIM primary inactive, Mcl1 Bid PPI inactive, RBBP9 inhibitor inactive, Mcl1-Noxa inh inactive, Mcl-1 Bim block inactive and EBV gp42 inh inactive.
CCNc1ccc2c(Cl)cc(=O)oc2c1 was read as MCL1 BIM primary inactive, Mcl1 Bid PPI 96.9, RBBP9 inhibitor inactive, Mcl1-Noxa inh inactive, Mcl-1 Bim block inactive and EBV gp42 inh inactive.
CC1OC(OCC2OC(Oc3c(-c4ccc(O)cc4)oc4cc(O)cc(O)c4c3=O)C(O)C(O)C2O)C(O)C(O)C1O (configuration not stated) was read as MCL1 BIM primary inactive, Mcl1 Bid PPI inactive, RBBP9 inhibitor inactive, Mcl1-Noxa inh 54.1, Mcl-1 Bim block inactive and EBV gp42 inh inactive.
CCOc1ccc(N2CC(O)=C(c3nc4ccccc4c(=O)[nH]3)C2=N)cc1 was read as MCL1 BIM primary inactive, Mcl1 Bid PPI 57, RBBP9 inhibitor inactive, Mcl1-Noxa inh inactive, Mcl-1 Bim block inactive and EBV gp42 inh inactive.
Cc1nccc2oc(=O)c(NC(=O)c3ccc(Cl)cc3)cc12 was read as MCL1 BIM primary inactive, Mcl1 Bid PPI inactive, RBBP9 inhibitor inactive, Mcl1-Noxa inh inactive, Mcl-1 Bim block inactive and EBV gp42 inh inactive.
For Cc1ccc(-c2csc(NC(=O)c3ccc(C)o3)n2)cc1 the results were MCL1 BIM primary inactive, Mcl1 Bid PPI inactive, RBBP9 inhibitor inactive, Mcl1-Noxa inh inactive, Mcl-1 Bim block inactive and EBV gp42 inh inactive.
Screening CC(=O)Nc1nc(C)c(CCC2OCCO2)c(=O)[nH]1 returned MCL1 BIM primary inactive, Mcl1 Bid PPI inactive, RBBP9 inhibitor inactive, Mcl1-Noxa inh inactive and EBV gp42 inh inactive.
CN(C)c1ccc(N=C/C=C2\N(C)c3ccccc3C2(C)C)cc1 was read as MCL1 BIM primary inactive, Mcl1 Bid PPI inactive, RBBP9 inhibitor inactive, Mcl1-Noxa inh 71, Mcl-1 Bim block inactive and EBV gp42 inh inactive.
Screening CCOC(=O)c1nnc(-c2ccc(C)cc2)nc1Sc1ccc(Cl)cc1 returned MCL1 BIM primary inactive, Mcl1 Bid PPI 55, RBBP9 inhibitor inactive, Mcl1-Noxa inh inactive, Mcl-1 Bim block inactive and EBV gp42 inh inactive.
`COc1ccc(-c2cc(-c3ccc(Cl)cc3)c(C#N)c(SCC(=O)O)n2)cc1` gave MCL1 BIM primary inactive.
`O=C(Nc1cccc(S(=O)(=O)N2CCOCC2)c1)c1cc([N+](=O)[O-])ccc1N1CCOCC1` gave MCL1 BIM primary inactive.
COc1c(-c2ccc(O)c(O)c2)oc2cc(O)cc(O)c2c1=O was read as MCL1 BIM primary inactive, Mcl1 Bid PPI inactive, Mcl1-Noxa inh 56 and EBV gp42 inh inactive.
Cc1cccc2nc(CSc3nc4ccc([N+](=O)[O-])cc4[nH]3)c(Br)n12 was read as MCL1 BIM primary inactive, Mcl1 Bid PPI inactive, RBBP9 inhibitor inactive, Mcl1-Noxa inh 60.3, Mcl-1 Bim block inactive and EBV gp42 inh inactive.
`CC(C)(C)c1ccc(C(=O)NC2CCN(Cc3ccccc3)CC2)cc1` gave MCL1 BIM primary inactive.
`CCN(C(=O)COC(=O)CNC(=O)c1ccc(C)cc1)c1c(N)n(Cc2ccccc2)c(=O)[nH]c1=O` gave MCL1 BIM primary inactive.
COc1ccc(Cn2nnnc2C(c2ccccc2OC)N2CCC(C(N)=O)CC2)cc1 (configuration not stated) was read as MCL1 BIM primary inactive, Mcl1 Bid PPI inactive, RBBP9 inhibitor inactive, Mcl1-Noxa inh inactive, Mcl-1 Bim block inactive and EBV gp42 inh inactive.
CN1/C(=C/C=C(C#N)C#N)C(C)(C)c2ccccc21 was read as MCL1 BIM primary inactive, Mcl1 Bid PPI inactive, RBBP9 inhibitor inactive, Mcl1-Noxa inh inactive, Mcl-1 Bim block inactive and EBV gp42 inh 54.
O=C(CN1CCN(c2ccc(O)cc2)CC1)Nc1ccc(SC(F)F)cc1 was read as MCL1 BIM primary inactive, Mcl1 Bid PPI inactive, RBBP9 inhibitor inactive, Mcl1-Noxa inh 70.1, Mcl-1 Bim block inactive and EBV gp42 inh inactive.
`Cc1ccc(C(=O)OCC(=O)Nc2nc(-c3ccccc3)cs2)cc1NC(=O)c1ccco1` gave MCL1 BIM primary inactive, Mcl1 Bid PPI inactive, RBBP9 inhibitor inactive, Mcl1-Noxa inh inactive, Mcl-1 Bim block inactive and EBV gp42 inh inactive.
O=C(/C=C\Nc1ccc(S(=O)(=O)Nc2ncccn2)cc1)c1cccc2ccccc12 was read as MCL1 BIM primary inactive, Mcl1 Bid PPI 96, RBBP9 inhibitor inactive, Mcl1-Noxa inh inactive and EBV gp42 inh inactive.
`COc1ccccc1N1CCN(C2CCCCC2NS(=O)(=O)c2ccccc2)CC1` (configuration not stated) gave MCL1 BIM primary inactive.
Screening CCOc1ccc(C(Nc2cccnc2)c2cc(Cl)c3cccnc3c2O)cc1 (configuration not stated) returned MCL1 BIM primary inactive, Mcl1 Bid PPI 95, RBBP9 inhibitor inactive, Mcl1-Noxa inh 96, Mcl-1 Bim block inactive and EBV gp42 inh inactive.

Screening results: PubChem, several laboratories
